The values that follow come from ChEMBL document CHEMBL3992520, “Development of the First Two-Pore Domain Potassium Channel TWIK-Related K+ Channel 1-Selective Agonist Possessing in Vivo Antinociceptive Activity” (J Med Chem, 2017).

Data set [1] has as its system Mus musculus. In words: Antinociceptive activity in CD1 mouse assessed as increase in thermal-stimulus induced paw withdrawal latency at 60 mg/kg, sc measured after 30 mins by hot plate method relative to control. The class given is functional. In short, it runs like this: (§1)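 Male CD1 mice (20-25 g), n=8 per group, given 60 mg/kg s.c. After 5 min acclimatization on a plate at room temperature, mice were placed on a 52 °C hotplate. Latency to forepaw or hindpaw licking or hindpaw flicking was recorded, with a 30 s cut-off. Latency was taken after two consecutive stable baselines, then 30 and 45 min post-dose. Effect = (postdrug − predrug latency)/predrug latency ×100.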
In general terms: In hot-plate and tail-flick tests a longer latency is read as antinociception.

Data set [2] deals with Mus musculus. Nature of the data set: Antinociceptive activity in CD1 mouse assessed as increase in thermal-stimulus induced paw withdrawal latency at 60 mg/kg, sc measured after 45 mins by hot plate method relative to control. The class given is functional. In short, it runs like this: as §1
Data set [3] deals with Liver. In words: Drug metabolism in rat liver microsomes assessed as (E)-2-cyano-3-(furan-3-yl)acrylic acid formation at 40 mM in presence of NADPH-cofactor measured after 24 hrs by HPLC analysis. The class given is ADME, microsome. The conditions noted are these: 40000 µM. In short, it runs like this:
(§2)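 Incubation mix: rat liver microsomes (20 mg/mL stock), phosphate buffer pH 7.4 and NADPH (40 mM stock). Drug was added from a 40 mM DMSO stock. Samples were vortexed and incubated at 37 °C with stirring.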
In general terms: Liver microsomes are a subcellular fraction often used to study metabolism.

Data set [4] is described as follows: Half life in rat liver microsomes at 40 mM in presence of NADPH-cofactor by HPLC analysis. The class given is ADME, microsome.
Data set [5] addresses T1, Potassium channel subfamily K member 2 (Homo sapiens) (UniProt O95069).
T1 sequence (whole entry): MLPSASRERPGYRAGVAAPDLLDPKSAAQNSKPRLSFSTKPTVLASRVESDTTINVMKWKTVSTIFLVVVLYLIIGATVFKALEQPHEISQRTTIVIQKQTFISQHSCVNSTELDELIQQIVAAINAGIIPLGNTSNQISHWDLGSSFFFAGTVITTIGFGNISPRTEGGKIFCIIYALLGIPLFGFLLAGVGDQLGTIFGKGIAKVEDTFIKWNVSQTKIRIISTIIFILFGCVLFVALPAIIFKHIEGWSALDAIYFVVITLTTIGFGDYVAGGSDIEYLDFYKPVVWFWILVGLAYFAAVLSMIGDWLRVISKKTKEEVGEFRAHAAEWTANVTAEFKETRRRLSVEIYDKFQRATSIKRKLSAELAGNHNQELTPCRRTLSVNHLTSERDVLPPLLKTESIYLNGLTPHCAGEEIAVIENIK
In words: Agonist activity at human TREK1 expressed in HEK293 cells assessed as increase in K+ current at 100 uM measured at +60 mV by whole-cell patch clamp method relative to control. It counts as cell-based. In short, it runs like this:
(§3)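 Human TREK-1 (kcnk2) in pIRES2-eGFP was stably expressed in HEK-293 cells under G418 selection, and cells were used 4–48 h after plating. Bath (mM): 140 NaCl, 10 TEA-Cl, 5 KCl, 3 MgCl2, 1 CaCl2, 10 HEPES, pH 7.4. Pipette (mM): 155 KCl, 3 MgCl2, 5 EGTA, 10 HEPES, pH 7.2. Holding was −80 mV, with a step to −100 mV then a 400 ms ramp to +60 mV every 5 s. Read-out was the ratio Imax/I0 taken from I/V curves. Stocks were 20 mM in DMSO.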
(In general: The patch-clamp technique gives a direct electrical read-out from membranes.)

Data set [6] relates to Mus musculus. In words: Antinociceptive activity in CD1 mouse assessed as inhibition of acetic acid-induced writhes at 10 mg/kg, sc pretreated for 15 mins followed by acetic acid challenge measured within 20 mins relative to control. It counts as functional. Put shortly: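 Male CD1 mice (20-25 g), n=8 per group, dosed at 10 mg/kg s.c. or with vehicle (5% Tween 80 in 0.9% saline). Dosing was 15 min before i.p. 0.6% acetic acid (10 mL/kg). Abdominal writhes were counted for 20 min. Effect = (mean control writhes − mean test writhes)/mean control writhes ×100.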

In data set [7] the target is T1, Potassium channel subfamily K member 2 (Homo sapiens). Nature of the data set: Agonist activity at human TREK1 expressed in HEK293 cells assessed as increase in K+ current at 20 uM measured at +60 mV by whole-cell patch clamp method relative to control. The class given is cell-based. Put shortly:
as §3

Data set [8] relates to Liver. In words: Drug metabolism in rat liver microsomes assessed as (E)-2-cyano-3-(1H-indol-2-yl)acrylic acid formation at 40 mM in presence of NADPH-cofactor measured after 24 hrs by HPLC analysis. The class given is ADME, microsome. Particulars: 40000 µM. Put shortly:
as §2

For data set [9], the target named is T1, Potassium channel subfamily K member 2 (Homo sapiens). Nature of the data set: Agonist activity at human TREK1 expressed in xenopus oocytes assessed as increase in K+ current at 20 uM measured at 0 mV by double microelectrode method relative to control. The class given is cell-based.
Data set [10] concerns Liver. In words: Drug level in rat liver microsomes treated with at 40 mM (E)-ethyl 2-cyano-3-(3,4-dihydroxyphenyl)acrylate measured after 24 hrs by HPLC analysis. The class given is ADME, microsome. The conditions noted are these: 40000 µM. Put shortly:
as §2

Data set [11] has as its system Mus musculus. Nature of the data set: Antinociceptive activity in wild-type C57Bl/6J mouse assessed as increase in thermal-stimulus induced paw withdrawal latency at 60 mg/kg, sc measured after 45 mins by hot plate method relative to control. It counts as functional. Put shortly:
(§4)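 TREK-1−/− and wild-type C57Bl/6J littermates came from heterozygous crosses, n=7. Dose was 60 mg/kg s.c. The 52 °C hotplate measured paw-lick latency, 30 s cut-off, with baseline from two stable pre-dose latencies.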

Data set [12] addresses T2, Potassium channel subfamily K member 4 (Homo sapiens) (UniProt Q9NYG8).
T2 sequence (whole entry): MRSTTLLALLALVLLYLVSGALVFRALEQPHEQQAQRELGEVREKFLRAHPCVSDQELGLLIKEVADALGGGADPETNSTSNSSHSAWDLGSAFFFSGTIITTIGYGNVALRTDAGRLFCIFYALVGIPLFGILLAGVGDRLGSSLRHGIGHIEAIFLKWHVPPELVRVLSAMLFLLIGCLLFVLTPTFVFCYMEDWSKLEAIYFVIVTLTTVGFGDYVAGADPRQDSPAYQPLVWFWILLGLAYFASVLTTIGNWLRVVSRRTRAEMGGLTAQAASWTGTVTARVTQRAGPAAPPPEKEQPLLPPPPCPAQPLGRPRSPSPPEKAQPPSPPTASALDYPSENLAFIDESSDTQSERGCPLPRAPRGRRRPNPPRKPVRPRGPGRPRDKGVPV
Nature of the data set: Agonist activity at TRAAK (unknown origin) expressed in HEK293 cells assessed as increase in K+ current at 100 uM measured at +60 mV by whole-cell patch clamp method relative to control. The class given is cell-based.

For data set [13], the system named is Mus musculus. In words: In vivo activation of TREK1 in C57Bl/6J mouse assessed as increase in thermal-stimulus induced paw withdrawal latency at 60 mg/kg, sc measured after 30 mins by hot plate method relative to control. It counts as functional. In short, it runs like this: as §4
Data set [14] concerns Mus musculus. Nature of the data set: Antinociceptive activity in wild-type C57Bl/6J mouse assessed as increase in thermal-stimulus induced paw withdrawal latency at 60 mg/kg, sc measured after 30 mins by hot plate method relative to control. It counts as functional. Put shortly:
as §4

The target in data set [15] is T3, Potassium channel subfamily K member 10 (Homo sapiens) (UniProt P57789).
T3 sequence (whole entry): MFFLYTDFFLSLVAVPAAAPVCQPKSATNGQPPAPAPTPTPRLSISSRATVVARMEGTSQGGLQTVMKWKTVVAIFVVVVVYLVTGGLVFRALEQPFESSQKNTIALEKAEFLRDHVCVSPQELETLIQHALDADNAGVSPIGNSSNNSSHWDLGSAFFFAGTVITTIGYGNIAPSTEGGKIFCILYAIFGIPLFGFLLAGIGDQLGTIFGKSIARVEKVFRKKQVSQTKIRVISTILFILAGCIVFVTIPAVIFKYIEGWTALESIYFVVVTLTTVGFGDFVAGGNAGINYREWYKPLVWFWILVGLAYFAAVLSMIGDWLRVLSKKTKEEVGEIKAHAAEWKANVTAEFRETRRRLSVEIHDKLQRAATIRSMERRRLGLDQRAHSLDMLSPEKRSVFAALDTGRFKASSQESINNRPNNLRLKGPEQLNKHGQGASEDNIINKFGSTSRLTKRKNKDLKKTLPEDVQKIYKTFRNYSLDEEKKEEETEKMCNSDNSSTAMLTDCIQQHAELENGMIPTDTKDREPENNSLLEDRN
In words: Agonist activity at TREK-2 (unknown origin) expressed in HEK293 cells assessed as increase in K+ current at 100 uM measured at +60 mV by whole-cell patch clamp method relative to control. It counts as cell-based.

Data set [16] relates to Liver. In words: Drug level in rat liver microsomes treated with at 40 mM (E)-ethyl 2-cyano-3-(furan-3-yl)acrylate measured after 24 hrs by HPLC analysis. The class given is ADME, microsome. Particulars: 40000 µM. Put shortly:
as §2

Data set [17] concerns the target Potassium channel subfamily K member 9 (Homo sapiens) (UniProt Q9NPC2). Nature of the data set: Agonist activity at TASK3 (unknown origin) expressed in HEK293 cells assessed as increase in K+ current at 100 uM measured at +60 mV by whole-cell patch clamp method relative to control. It counts as cell-based.
Data set [18] has as its system Mus musculus. In words: Antinociceptive activity in TREK1 deficient C57Bl/6J mouse assessed as increase in thermal-stimulus induced paw withdrawal latency at 60 mg/kg, sc measured after 45 mins by hot plate method relative to control. The class given is functional. Put shortly:
as §4

Data set [19] relates to Mus musculus. Nature of the data set: Antinociceptive activity in TREK1 deficient C57Bl/6J mouse assessed as increase in thermal-stimulus induced paw withdrawal latency at 60 mg/kg, sc measured after 30 mins by hot plate method relative to control. The class given is functional. Put shortly: as §4
Data set [20] relates to Mus musculus. Nature of the data set: In vivo activation of TREK1 in C57Bl/6J mouse assessed as increase in thermal-stimulus induced paw withdrawal latency at 60 mg/kg, sc measured after 45 mins by hot plate method relative to control. The class given is functional. In short, it runs like this: as §4
The test system of data set [21] is Liver. Nature of the data set: Drug level in rat liver microsomes treated with at 40 mM (E)-ethyl 2-cyano-3-(1H-indol-2-yl)acrylate measured after 24 hrs by HPLC analysis. The class given is ADME, microsome. The conditions noted are these: 40000 µM. Put shortly: as §2

A value given as a limit tells only on which side of the number the result lay.

Chain of Potassium channel subfamily K member 9 (Homo sapiens) (Q9NPC2 whole entry): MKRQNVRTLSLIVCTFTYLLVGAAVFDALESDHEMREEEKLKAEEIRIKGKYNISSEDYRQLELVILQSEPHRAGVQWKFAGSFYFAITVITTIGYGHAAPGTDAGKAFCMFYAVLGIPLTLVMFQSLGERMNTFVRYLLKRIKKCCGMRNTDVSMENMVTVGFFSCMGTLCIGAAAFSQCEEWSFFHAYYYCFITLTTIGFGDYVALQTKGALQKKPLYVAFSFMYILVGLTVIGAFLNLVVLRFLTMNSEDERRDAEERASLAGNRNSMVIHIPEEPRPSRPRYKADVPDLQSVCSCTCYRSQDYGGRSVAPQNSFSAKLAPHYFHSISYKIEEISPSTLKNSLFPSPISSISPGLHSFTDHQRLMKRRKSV

Consider `CCOC(=O)/C(C#N)=C/c1ccoc1`, for which the Activity in the data set with Mus musculus [1] is recorded as 28.4%; in the data set with Mus musculus [2], 11.9%. The Drug metabolism entry in the data set with Liver [3] is reported as “Metabolite_Detected”. The half-life (usually the time needed for the level to fall by half in the phase considered) in [4] is less than 4 min. Further, the fold change (FC) in data set [5] stood at 2.09. Also, the inhibition in vivo (in general, the percentage by which the read-out fell short of the control) at 10 mg/kg with Mus musculus [6] was 55.9%.

For `CCOC(=O)/C(C#N)=C/c1cc2ccccc2[nH]1`, the results for the Activity in the data set on Mus musculus [1] and in the data set with Mus musculus [2] were 33.3% and 32.7%, respectively. Besides, the fold change (FC) in data set [7] was found to be 4.71. The Drug metabolism entry in the data set with Liver [8] was “Metabolite_Detected”. Further, the half-life in data set [4] is less than 4 min. Further, the inhibition in vivo at 10 mg/kg in the data set on Mus musculus [6] came out at 88.4%.

As for `N#C/C(=C\c1ccc(O)c(O)c1)C(=O)O`, the Activity is 21.4% in the data set on Mus musculus [1] and 59.4% in the data set on Mus musculus [2]. The fold change (FC) in [9] came to 1.23; in [5] it was 1.5. In addition, the Drug metabolism entry in the data set on Liver [10] is “Metabolite_Detected”.

`N#C/C(=C\c1ccoc1)C(=O)O`: the Activity in the data set on Mus musculus [1] was found to be 56.4%; in the data set on Mus musculus [11] it was 93.5%; in the data set on Mus musculus [2], 119.5%; in the data set on Mus musculus [13], 36.6%; in the data set with Mus musculus [14], 121.2%; in the data set with Mus musculus [18], 75.4%. In addition, the Activity in the data set on Mus musculus [19] worked out at 78.1%; in the data set with Mus musculus [20], 19%. Further, the fold change (FC) in [9] came out at 1.43; in data set [12], 1.1; in data set [5], 4.53; in [15], 1.8; in [17] it was 1. Besides, in the data set with Mus musculus [6], the inhibition in vivo at 10 mg/kg stood at 30.7%. Moreover, the Drug metabolism entry in the data set with Liver [16] was “Metabolite_Detected”.

`N#C/C(=C\c1cc2ccccc2[nH]1)C(=O)O`: the fold change (FC) in data set [9] worked out at 2.44; in [5], 1.18. Besides, the inhibition in vivo at 10 mg/kg in the data set with Mus musculus [6] turned out to be 25.8%. Besides, the Drug metabolism result in the data set with Liver [21] is reported as “Metabolite_Detected”.
